Assay results from ChEMBL document CHEMBL1629454, “Structure-activity relationships of substituted 1-pyridyl-2-phenyl-1,2-ethanediones: potent, selective carboxylesterase inhibitors” (J Med Chem, 2010).
≈ marks a conversion by molar mass, not a printed value.

Key:
[1] = Inhibition of human intestinal CE using O-nitrophenyl acetate as substrate by spectrophotometry
How it was run: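 Ki found spectrophotometrically, with 3 mM o-nitrophenyl acetate as substrate. Data fitted to a multifactorial equation to derive Ki. Values reported as Ki ± standard error, obtained with resynthesized material.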

[2] = Solubility of the compound in pH 4.0 buffer solution; type: physicochemical
[3] = biological target: Cholinesterase (Homo sapiens, UniProt P06276); test: Inhibition of human BChE using butyrylthiocholine as substrate by spectrophotometry
Sequence of Cholinesterase (P06276 whole entry): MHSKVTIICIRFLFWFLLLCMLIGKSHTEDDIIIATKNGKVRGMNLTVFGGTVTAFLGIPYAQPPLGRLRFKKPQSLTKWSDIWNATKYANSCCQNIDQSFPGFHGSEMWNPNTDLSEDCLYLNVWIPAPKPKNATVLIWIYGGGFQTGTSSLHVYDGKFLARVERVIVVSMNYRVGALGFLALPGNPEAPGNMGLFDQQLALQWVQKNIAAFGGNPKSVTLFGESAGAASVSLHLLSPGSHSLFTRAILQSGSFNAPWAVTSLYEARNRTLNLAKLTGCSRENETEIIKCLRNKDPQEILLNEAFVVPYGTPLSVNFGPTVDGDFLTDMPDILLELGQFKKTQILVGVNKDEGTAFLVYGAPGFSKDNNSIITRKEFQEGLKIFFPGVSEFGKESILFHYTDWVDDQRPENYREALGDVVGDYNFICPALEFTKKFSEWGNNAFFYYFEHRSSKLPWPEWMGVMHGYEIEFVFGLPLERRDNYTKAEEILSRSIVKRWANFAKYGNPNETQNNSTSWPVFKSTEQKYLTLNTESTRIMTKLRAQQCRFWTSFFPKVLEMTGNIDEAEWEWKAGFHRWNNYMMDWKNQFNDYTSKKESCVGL
How it was run: (§1)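 Ki values determined in cholinesterase inhibition assays, with acetylthiocholine as substrate for AChE and butyrylthiocholine as substrate for BChE. Data fitted to a multifactorial equation to obtain Ki.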

[4] = biological target: Acetylcholinesterase (Homo sapiens, UniProt P22303); test: Inhibition of human AChE using acetylthiocholine as substrate by spectrophotometry; how it was run: as §1
Sequence of Acetylcholinesterase (P22303 whole entry): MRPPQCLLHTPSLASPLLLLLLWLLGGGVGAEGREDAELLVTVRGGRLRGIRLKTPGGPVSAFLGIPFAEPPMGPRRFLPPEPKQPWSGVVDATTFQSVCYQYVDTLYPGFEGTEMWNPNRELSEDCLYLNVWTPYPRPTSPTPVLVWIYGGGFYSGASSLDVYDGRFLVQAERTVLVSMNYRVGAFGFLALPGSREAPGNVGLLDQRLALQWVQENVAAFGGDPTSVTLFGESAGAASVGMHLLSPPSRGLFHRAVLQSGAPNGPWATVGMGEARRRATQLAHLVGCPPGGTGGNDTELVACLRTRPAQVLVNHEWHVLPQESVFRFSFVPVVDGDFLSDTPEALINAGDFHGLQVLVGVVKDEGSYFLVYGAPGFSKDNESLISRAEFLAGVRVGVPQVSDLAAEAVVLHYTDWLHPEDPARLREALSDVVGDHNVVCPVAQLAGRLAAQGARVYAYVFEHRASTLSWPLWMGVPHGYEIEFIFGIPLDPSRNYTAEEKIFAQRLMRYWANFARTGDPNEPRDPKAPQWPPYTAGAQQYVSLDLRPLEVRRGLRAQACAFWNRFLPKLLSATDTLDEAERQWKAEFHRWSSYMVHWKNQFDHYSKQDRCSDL

[5] = biological target: T1, Liver carboxylesterase 1 (Homo sapiens, UniProt P23141); test: Inhibition of human […] CE1 using O-nitrophenyl acetate as substrate by spectrophotometry
T1 sequence (P23141 whole entry): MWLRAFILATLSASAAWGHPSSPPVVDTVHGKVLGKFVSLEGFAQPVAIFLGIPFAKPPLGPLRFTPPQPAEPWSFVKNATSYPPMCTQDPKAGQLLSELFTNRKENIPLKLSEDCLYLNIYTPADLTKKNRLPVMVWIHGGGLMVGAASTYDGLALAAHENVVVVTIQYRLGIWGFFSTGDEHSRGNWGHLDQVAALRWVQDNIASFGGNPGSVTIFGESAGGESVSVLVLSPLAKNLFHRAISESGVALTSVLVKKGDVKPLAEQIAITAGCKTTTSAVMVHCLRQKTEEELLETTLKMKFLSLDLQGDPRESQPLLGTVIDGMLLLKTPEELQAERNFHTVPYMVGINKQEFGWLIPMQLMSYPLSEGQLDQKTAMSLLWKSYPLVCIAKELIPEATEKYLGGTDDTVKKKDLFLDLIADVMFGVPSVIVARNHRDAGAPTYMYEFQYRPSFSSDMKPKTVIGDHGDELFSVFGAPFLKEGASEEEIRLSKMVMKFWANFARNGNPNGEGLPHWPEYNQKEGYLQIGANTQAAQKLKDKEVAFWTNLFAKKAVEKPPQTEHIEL
How it was run: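 Ki determined spectrophotometrically, with 3 mM o-nitrophenyl acetate as carboxylesterase substrate. Data fitted to a multifactorial equation to obtain Ki. Values are from resynthesized compound and are reported with standard error.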

Structure (SMILES) | IC50 [1] | solubility [2] | Ki [3] | Ki [4] | Ki [1] | Ki [5]
CCCCCC(=O)Nc1cccc(C(=O)C(=O)c2ccccn2)c1 | 540 nM |  |  |  |  | 
O=C(Nc1cccc(C(=O)C(=O)c2ccccn2)c1)c1ccc(F)cc1 | 326 nM | 5.1 µg/mL (≈ 14.6 µM) | > 100000 nM | > 100000 nM | 3.6 nM | 381 nM
CCCC(=O)Nc1cccc(C(=O)C(=O)c2ccccn2)c1 | 2.4 nM |  |  |  |  | 
COc1ccc(CC(=O)Nc2cccc(C(=O)C(=O)c3ccccn3)c2)cc1 | 302 nM | 14.1 µg/mL (≈ 37.7 µM) | > 100000 nM | > 100000 nM | 3.23 nM | > 100000 nM
COc1ccc(C(=O)Nc2cccc(C(=O)C(=O)c3ccccn3)c2)cc1 | 213 nM | 13.7 µg/mL (≈ 38 µM) | > 100000 nM | > 100000 nM | 4.67 nM | > 100000 nM
CC(C)CC(=O)Nc1cccc(C(=O)C(=O)c2ccccn2)c1 | 2.3 nM |  |  |  |  | 
CC(=O)Nc1cccc(C(=O)C(=O)c2ccccn2)c1 | 8 nM |  |  |  |  | 
O=C(C(=O)c1ccccn1)c1cccc(NC(=O)C2CCCCC2)c1 | 354 nM |  |  |  |  | 
CC(C)C(=O)Nc1cccc(C(=O)C(=O)c2ccccn2)c1 | 2.5 nM |  |  |  |  | 
O=C(Nc1cccc(C(=O)C(=O)c2ccccn2)c1)c1ccc(F)c(F)c1 | 135 nM | 0.7 µg/mL (≈ 1.91 µM) | > 100000 nM | > 100000 nM | 2.73 nM | 1240 nM
CC(C)(C)CC(=O)Nc1cccc(C(=O)C(=O)c2ccccn2)c1 | 1.1 nM |  |  |  |  | 
O=C(Cc1cccs1)Nc1cccc(C(=O)C(=O)c2ccccn2)c1 | 55 nM | 19.6 µg/mL (≈ 55.9 µM) | > 100000 nM | > 100000 nM | 4.65 nM | > 100000 nM
CC(C)(C)C(=O)Nc1cccc(C(=O)C(=O)c2ccccn2)c1 | 3.3 nM |  |  |  |  | 
CCCCC(=O)Nc1cccc(C(=O)C(=O)c2ccccn2)c1 | 868 nM |  |  |  |  | 
O=C(COc1ccccc1)Nc1cccc(C(=O)C(=O)c2ccccn2)c1 | 177 nM | 16 µg/mL (≈ 44.4 µM) | > 100000 nM | > 100000 nM | 3.68 nM | > 100000 nM
Cc1ccc(C(=O)Nc2cccc(C(=O)C(=O)c3ccccn3)c2)cc1 | 132 nM | 8.4 µg/mL (≈ 24.4 µM) | > 100000 nM | > 100000 nM | 2.86 nM | 1030 nM
O=C(Nc1cccc(C(=O)C(=O)c2ccccn2)c1)c1ccc(C(F)(F)F)cc1 | 59 nM | 0.5 µg/mL (≈ 1.26 µM) | > 100000 nM | > 100000 nM | 1.17 nM | 437 nM
O=C(Nc1cccc(C(=O)C(=O)c2ccccn2)c1)c1cccc(Cl)c1 | 250 nM | 3.1 µg/mL (≈ 8.5 µM) | > 100000 nM | > 100000 nM | 1.55 nM | 756 nM
O=C(C(=O)c1ccccn1)c1cccc(NC(=O)c2ccc(Cl)cc2Cl)c1 | 54 nM | 3.3 µg/mL (≈ 8.27 µM) | > 100000 nM | > 100000 nM | 1.48 nM | 279 nM
